According to article PMC4857762 (Journal of pharmaceutical sciences, 2016):

Columns and labels:
[1] = molecular target: T1, hPEPT1 (Homo sapiens, UniProt P46059); test: Uptake in Xenopus laevis oocytes expressing hPEPT1; type: cell-based; conditions: 50 μM, pH 6.0, 30 min, room temperature
T1 sequence (P46059 1-708): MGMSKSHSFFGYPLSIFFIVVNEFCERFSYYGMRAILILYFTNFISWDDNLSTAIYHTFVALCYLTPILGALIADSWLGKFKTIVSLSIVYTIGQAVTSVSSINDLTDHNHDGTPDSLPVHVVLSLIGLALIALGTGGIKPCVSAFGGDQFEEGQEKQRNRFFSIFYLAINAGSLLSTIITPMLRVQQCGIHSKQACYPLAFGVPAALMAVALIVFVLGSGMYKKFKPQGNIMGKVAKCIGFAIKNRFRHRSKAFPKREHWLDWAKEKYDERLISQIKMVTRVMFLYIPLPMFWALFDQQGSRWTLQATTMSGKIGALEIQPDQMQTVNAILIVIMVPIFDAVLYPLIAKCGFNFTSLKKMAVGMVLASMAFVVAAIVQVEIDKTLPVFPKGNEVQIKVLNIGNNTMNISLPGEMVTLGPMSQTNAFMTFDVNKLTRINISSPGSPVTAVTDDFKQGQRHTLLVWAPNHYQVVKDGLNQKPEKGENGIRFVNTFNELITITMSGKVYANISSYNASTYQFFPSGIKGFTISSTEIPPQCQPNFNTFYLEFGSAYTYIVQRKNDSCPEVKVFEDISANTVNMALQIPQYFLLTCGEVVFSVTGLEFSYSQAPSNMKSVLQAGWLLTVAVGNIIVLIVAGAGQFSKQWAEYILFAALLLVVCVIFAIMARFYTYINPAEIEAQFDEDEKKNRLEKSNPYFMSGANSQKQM
In short: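 Oocytes injected with hPEPT1 cRNA, with water-injected oocytes as controls. Uptake at room temperature, pH 6.0, in modified Barth's solution (96 mM NaCl, 10 mM HEPES), 50 μM for 30 min; time course up to 3 h; 50–5000 μM for 3 h. Gly-Sar (1, 20 mM) competition expressed as % of uptake without Gly-Sar. Mean ± SEM, 8–13 experiments.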

[2] = test system: HepG2 cell homogenates; test: Hydrolysis in HepG2 cell homogenates; type: in vitro ADME, human; conditions: HepG2 Cell homogenates (pH 6.0), 500 μg/mL protein, 37 °C
[3] = test system: Wild-type mice intestinal tissue homogenates; conditions: mouse, tissue homogenate, pH 6
[4] = test system: Caco-2 cell homogenates; test: Hydrolysis in Caco-2 cell homogenates; type: in vitro ADME, Human; conditions: Caco-2 Cell homogenates (pH 6.0), 500 μg/mL protein, 37 °C
[5] = molecular target: pepsin (Sus scrofa, UniProt P00791); test: Hydrolysis in pH 1.2 SGF with pepsin; type: in vitro ADME; conditions: 37 °C, stable = no decrease in area by HPLC after 2 h
[6] = test system: Caco-2 cell monolayers; test: Transepithelial transport across Caco-2 cell monolayers; conditions: AP-BL
[7] = test system: pancreatin; test: Hydrolysis in buffers / SIF with pancreatin; type: in vitro ADME
[8] = test system: mouse jejunum; test: In situ single-pass intestinal perfusion; conditions: mouse proximal jejunum, 0.1 mM, pH 6.0
[9] = test system: BPHL knock-out mice intestinal tissue homogenates; conditions: mouse, tissue homogenate, pH 6
[10] = test system: Caco-2 cells; test: Intracellular accumulation into Caco-2 cells after transport study; type: in vitro ADME, Human; conditions: Caco-2 cell lysate after 2 h transport study with the prodrug
[11] = Chemical stability in buffers at 37 °C
[12] = In situ single-pass intestinal perfusion; conditions: male, BALB/c, mouse, other: in situ single-pass intestinal (jejunal) perfusion, pH 6
[13] = in vitro; conditions: male, mouse, tissue homogenate, pH 6
[14] = in vitro; conditions: male, BPHL knock-out, mouse, tissue homogenate, pH 6
[15] = given as the ethyl ester prodrug oseltamivir; cited from earlier work

Chain of pepsin (P00791 60-385): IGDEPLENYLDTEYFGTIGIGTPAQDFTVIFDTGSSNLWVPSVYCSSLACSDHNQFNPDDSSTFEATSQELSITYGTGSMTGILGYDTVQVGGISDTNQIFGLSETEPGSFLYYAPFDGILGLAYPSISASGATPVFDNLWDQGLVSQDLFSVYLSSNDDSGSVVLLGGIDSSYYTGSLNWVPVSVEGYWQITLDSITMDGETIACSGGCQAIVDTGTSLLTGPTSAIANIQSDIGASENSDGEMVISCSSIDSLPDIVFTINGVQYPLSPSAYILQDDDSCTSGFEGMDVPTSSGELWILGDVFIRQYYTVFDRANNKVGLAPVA

## CCC(CC)O[C@@H]1C=C(C(=O)O)C[C@H](NC(=N)N)[C@H]1NC(C)=O [GOC]
[1]
  Uptake in hPEPT1 cRNA-injected oocytes versus water-injected control oocytes: no increase in uptake
[2]
  Half-life (t1/2): stable ^b
[3]
  Half-life (t1/2): stable ^b
[4]
  Half-life (t1/2): stable ^b
[5]
  Half-life (t1/2): stable ^b
[6]; apical pH 6.0 / basolateral pH 7.4, 37 °C
  Apparent permeability (Papp): 7.98±4.61 x 10^−7 cm/s
[7]; pH 4.5 Acetate buffer with pancreatin
  Half-life (t1/2): stable ^b
[7]; pH 5.5 Acetate buffer with pancreatin
  Half-life (t1/2): stable ^b
[7]; pH 6.0 MES buffer with pancreatin
  Half-life (t1/2): stable ^b
[7]; pH 6.8 SIF with pancreatin
  Half-life (t1/2): stable ^b
[8]
  Effective permeability (Peff): approximately zero
[9]
  Half-life (t1/2): stable ^b
[10]
  Amount in cells (share of accumulated species after GOC-ISP-Val transport study): 49.2%
[11]; pH 1.2 SGF without pepsin, 0.2 mM, stable = no decrease in area by HPLC after 2 h
  Half-life (t1/2): stable ^b
[11]; pH 4.5 Acetate buffer
  Half-life (t1/2): stable ^b
[11]; pH 5.5 Acetate buffer
  Half-life (t1/2): stable ^b
[11]; pH 6.0 MES buffer
  Half-life (t1/2): stable ^b
[11]; pH 7.4 Phosphate buffer
  Half-life (t1/2): stable ^b

## COCCc1ccc(OCC(O)CNC(C)C)cc1 (centres unmarked) [metoprolol]
[6]; 0.2 mM
  Papp relative to that of the prodrug GOC-ISP-Val: 1.7 times higher
[12]
  Papp at 1.5 h, 0.1 mM: 53.8 ± 16.8 ×10⁻⁶ cm/s

## CC(C)[C@H](N)C(=O)OCCOCn1cnc2c(=O)[nH]c(N)nc21 [valacyclovir]
[13]
  half-life: 1.58 h
[14]
  half-life: 3.12 h

## CCC(CC)O[C@@H]1C=C(C(=O)O)C[C@H](N)[C@H]1NC(C)=O [oseltamivir carboxylate]
[15]
  Oral bioavailability: about 80%
